Hits are enriched below; roughly 4.4% of the tested compounds scored in any of these assays.
HTR2A ag: mouse HTR2A agonism via beta-arrestin recruitment. P35363. CHO-K1 mHTR2A beta-arrestin complementation, luminescence; percent of 30 µM serotonin response. activation, % at 7.6 µM. hit rate 0.66% among 360,000. AID 624169;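 active means activation above a run cutoff, the mean activation of all tested compounds plus 3 SD, cut at about 14% in these data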
AI-2 QS modul: modulators of Vibrio harveyi AI-2 quorum sensing system; Vibrio harveyi JMH597 AI-2 luminescence/OD600 ratio, 9 h; hits give low values; strain lacks LuxN and CqsS sensors; 0 = neutral-control median; activity change, % at 7.5 µM; hit rate 0.4% among 300,000; AID 2094; in the data active means activity change below about -75%, passing the limit was not always enough;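 further: luminescence divided by OD600 gain over 9 h not by final OD600 alone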
Tb MetRS inh: blocks T. brucei methionyl-tRNA synthetase activity. purified T. brucei MetRS, ATP depletion, Kinase-Glo luminescence. inhibition, % at 11.9 µM. hit rate 0.4% among 360,000. AID 624268;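 active means inhibition above a per-plate cutoff of the control wells' mean inhibition plus 3 SD, cut at about 5.5% in these data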
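Material – parasite MetRS enzyme · Medium – HEPES-MgCl2-KCl buffer plus DTT, spermine, BSA, pyrophosphatase · Reagent – ATP, methionine and E. coli bulk tRNA substrates · Times – 15 min enzyme-compound preincubation, 2 h reaction, 10 min detection, 25 °C · Measured by – luminescence of leftover ATP · Evaluation – percent inhibition relative to median high and low control wells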
MsrA inhibitor: inhibits bovine methionine sulfoxide reductase A | purified bovine MsrA, absorbance read-out | inhibition, % at 15.5 µM | hit rate 0.75% among 360,000 | AID 651718; in the data active means inhibition above about 4.5%
AHR act: activates the human aryl hydrocarbon receptor. AID 2796. activation, % at 5 µM. hit rate 2.5% among 320,000. AHR-responsive luciferase reporter cells, luminescence; in the data active means activation above about 47%
Target sequence (P35869 whole entry, looked up): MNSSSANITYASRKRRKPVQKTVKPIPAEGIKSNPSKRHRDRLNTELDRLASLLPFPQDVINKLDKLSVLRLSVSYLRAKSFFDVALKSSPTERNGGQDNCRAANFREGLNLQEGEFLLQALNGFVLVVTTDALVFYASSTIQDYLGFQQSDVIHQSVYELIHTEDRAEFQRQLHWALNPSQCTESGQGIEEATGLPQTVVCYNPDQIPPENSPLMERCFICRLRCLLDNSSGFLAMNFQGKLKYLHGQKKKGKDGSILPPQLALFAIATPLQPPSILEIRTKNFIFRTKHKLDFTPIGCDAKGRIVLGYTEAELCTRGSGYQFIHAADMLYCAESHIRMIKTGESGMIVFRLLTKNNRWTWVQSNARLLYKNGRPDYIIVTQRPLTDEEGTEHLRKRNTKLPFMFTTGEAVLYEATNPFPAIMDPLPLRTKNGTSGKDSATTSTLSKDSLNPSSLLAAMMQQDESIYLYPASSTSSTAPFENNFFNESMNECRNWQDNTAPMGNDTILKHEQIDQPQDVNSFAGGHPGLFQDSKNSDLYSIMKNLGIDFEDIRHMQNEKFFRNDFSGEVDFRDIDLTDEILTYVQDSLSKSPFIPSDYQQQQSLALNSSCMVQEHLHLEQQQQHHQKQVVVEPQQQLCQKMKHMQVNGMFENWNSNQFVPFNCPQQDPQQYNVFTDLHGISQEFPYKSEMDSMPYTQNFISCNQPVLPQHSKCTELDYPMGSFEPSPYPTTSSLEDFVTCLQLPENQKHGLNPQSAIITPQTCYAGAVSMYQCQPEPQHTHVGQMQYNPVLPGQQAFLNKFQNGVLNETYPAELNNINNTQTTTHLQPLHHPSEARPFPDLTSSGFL
MsrA act: activates bovine MsrA enzyme | AID 602163 | activation, % at 10.6 µM | hit rate 0.3% among 360,000 | purified bovine MsrA, absorbance read-out; in the data active means activation above about 7.5%
Large screens that a line does not name were inactive.

COc1ccc(CNC(=O)COC(=O)c2nc3nc(C)cc(C)n3n2)cc1	none (no result: AI-2 QS modul)
COc1cccc(OCCCn2cc(/C=C3/C(=N)N4C=C(C)SC4=NC3=O)c3ccccc32)c1	AHR act 51
COCc1[nH]nc2c1C(c1ccc(F)cc1)N(Cc1ccccc1)C2=O (centres undefined)	none (no result: HTR2A ag, AI-2 QS modul, Tb MetRS inh, AHR act, MsrA act)
[O-][N+](=Cc1ccccc1)c1ccc(Cl)cc1	none (no result: AI-2 QS modul, AHR act)
NNC(=O)COc1ccc2oc3c(c2c1)CCCC3	AHR act 68.5
CCCCc1c(-c2ccccc2OC)ncn1Cc1ccc(Cl)cc1Cl	none (no result: HTR2A ag, AI-2 QS modul, Tb MetRS inh, AHR act, MsrA act)
O=C(Nc1cc([N+](=O)[O-])ccc1N1CCOCC1)c1cccs1	none
N#Cc1ccc(-c2ccccc2)nc1SCC(=O)c1cc2ccccc2oc1=O	AHR act 55.2
COc1cc(NC(=O)c2ccccc2)c(OC)cc1NC(=O)Cc1ccc(Br)cc1	none
O=C(Nc1ccc(Cl)c([N+](=O)[O-])c1)c1cnccn1	AHR act 70
Cc1ccc(C2(C)NC(=O)N(CC(=O)NNC(=O)c3cc(C)oc3C)C2=O)cc1 (centres undefined)	AI-2 QS modul -79
c1cncc(-c2nc(N3CCOCC3)c3ccccc3n2)c1	AHR act 78 (no result: MsrA inhibitor)
COc1ccc(NC(=O)c2[nH]c(C)c(C(C)=O)c2C)cc1	AHR act 61
O=C1Nc2cc(Cl)c(Cl)cc2N(O)N1c1ccc(Cl)c(Cl)c1	AHR act 57.4
Cc1ccc2c(c1)N=C(c1ccccc1)CC(C(Cl)Cl)=N2	AHR act 62
C[C@@H]1NS(=O)(=O)c2c(F)cccc2O[C@@H]1c1ccccc1	none (no result: HTR2A ag, AI-2 QS modul, Tb MetRS inh, AHR act, MsrA act)
CS(=O)(=O)N1CCc2cc(C(=O)OCC(=O)c3ccccc3)ccc21	AI-2 QS modul -77
COc1cc(OC)cc(C(=O)Nc2nc3ccc(S(C)(=O)=O)cc3s2)c1	AHR act 49
Nc1cccc(CCc2nc3cc4ccccc4cc3[nH]2)c1	AHR act 62
CCCN=C(Nc1ccc(Cl)cc1)c1cccnc1	AHR act 118
O=C(NN1CCOCC1)c1ccc(Cl)cc1[N+](=O)[O-]	none
COc1ccc(C(=O)CC(=O)C(=O)Nc2cc(Cl)c(OC)cc2OC)cc1	AHR act 76.8
CCC(C(=O)NC1CCCC1)n1c2ccccc2c2nc(=O)cc(C)n21 (centres undefined)	none (no result: AI-2 QS modul, AHR act)
Cc1[nH]c2ccccc2c1CC(=O)Nc1ccc(Nc2cccnc2)c(Br)c1	none (no result: HTR2A ag, AI-2 QS modul, Tb MetRS inh, AHR act, MsrA act)
CCC(C)NS(=O)(=O)c1cc2c3c(c1)CCC(=O)N3CCC2 (centres undefined)	none
COc1cc(OC)c(/C=C2\C(=O)Nc3ccccc32)c(OC)c1	AHR act 78.9 (no result: HTR2A ag, AI-2 QS modul, Tb MetRS inh, MsrA act)
CCCCNc1nc(Nc2ccc(C)c(Cl)c2)c2cnn(C)c2n1	AHR act 79
O=C(COc1ccccc1)Nc1c2c(nn1-c1ccccc1)CS(=O)C2 (centres undefined)	AHR act 56.5
N#CC1(c2ccc(NC(=O)c3ccccc3)cc2)CCCC1	none (no result: MsrA inhibitor)
Cc1ccc(-c2noc(CSc3nnc(Cc4cccs4)n3-c3ccccc3)n2)cc1	HTR2A ag 21
O=S(=O)(c1cccs1)N1CCCc2nc(-c3ccccc3)ccc21	none (no result: HTR2A ag, AI-2 QS modul, Tb MetRS inh, AHR act, MsrA act)
CCN(Cc1cccs1)C(=O)CN1CCN(S(=O)(=O)c2ccc3c(c2)OCCCO3)CC1	none (no result: AI-2 QS modul, AHR act)
CCOC(=O)C1=C(C(=O)OCC)C2N(Cc3ccc(C#N)cc3)c3ccccc3[C@@]23C[C@@H](C(=O)OC)N(S(=O)(=O)c2ccc(OC)cc2)C3=N1 (some centres undefined)	none (no result: HTR2A ag, AI-2 QS modul, Tb MetRS inh, AHR act, MsrA act)
CCOC(=O)N1CCN(S(=O)(=O)c2ccc(C(=O)NNc3nc4cc(C)cc(C)c4s3)cc2)CC1	HTR2A ag 22.6 (no result: MsrA inhibitor)
C=CCNc1cccc2c1S(=O)(=O)N[C@H](Cc1ccccc1)CO2	none (no result: HTR2A ag, AI-2 QS modul, Tb MetRS inh, AHR act, MsrA act)
O=S1(=O)CC=C(CSC(=S)NC2CCS(=O)(=O)C2)C1 (centres undefined)	AI-2 QS modul -83
CN1CCc2c(OCC(=O)NC3CCCCC3)cccc2C1=O	none
COc1cccc(NC(=O)CCC(=O)Nc2cccc(OC)c2)c1	none
Nc1[nH]c(C(=O)c2ccccc2)c(-c2ccc(Cl)cc2)c1C(=O)c1c[nH]c2ccc(F)cc12	none (no result: HTR2A ag, AI-2 QS modul, Tb MetRS inh, AHR act, MsrA act)
c1ccc(CNc2nc(-c3ccccc3)nc3ccccc23)cc1	none
O=C(CCSc1ccccc1)Nc1nc2c(s1)COc1ccccc1-2	AHR act 52.0
CCc1nc2c(OCc3ccc(OC)cc3)cccn2c1N(C)C(=O)C(C)C	none (no result: AI-2 QS modul, AHR act)
CCN(c1ccccc1)S(=O)(=O)c1cccc(C(=O)NCC(c2ccco2)N2CCCCC2)c1 (centres undefined)	none (no result: AI-2 QS modul, AHR act)
O=c1nc(-c2ccccc2)c2ccccc2[nH]1	none
Cc1cc(C)nc(-n2cc(C(=O)c3cc(F)ccc3O)cn2)n1	AHR act 52.8
CCCC1NC(=O)c2cc3ccccc3cc2-n2c1nc1cc(Cl)ccc1c2=O (centres undefined)	none (no result: AI-2 QS modul, AHR act)
Cc1nc(NC(=O)c2ccc(F)cc2)nc2cc3c(cc12)OCO3	AHR act 64.7
CN(C)S(=O)(=O)c1cccc(NC(=O)CSc2ncnc3ccccc23)c1	none
O=C(COC(=O)c1ccc(O)cc1O)NC(=O)NCc1ccccc1	none (no result: AI-2 QS modul)
FC(F)(F)c1ccc(-c2csc(-c3ccno3)n2)cc1	AHR act 62.6
N#Cc1cccnc1Nc1cccc(Cl)c1	AHR act 77
Cc1cc(C(=O)CSc2nc3ccc(Cl)cc3[nH]2)c(C)n1C	AHR act 78.5
COc1cc(CCCN2C(N)=NC[C@@H]2Cc2ccc(O)cc2)cc(OC)c1OC	none
CCCc1cc(=O)oc2c3c(cc(OCC(=O)NCC4CCC(C(=O)O)CC4)c12)OC(C)(C)CC3 (centres undefined)	none
COc1cc(NC(=O)c2ccccc2)c(OC)cc1Cl	AHR act 68.9
Cc1ccc(NC(=O)C2C(=O)N(C)c3ccccc32)cc1 (centres undefined)	AHR act 72.6
CCOc1cc(C(=O)N=c2sccn2C)cc(Br)c1OC	AHR act 55
Fc1ccc(N/N=C/c2ccncc2)c(F)c1	none
CCOc1ccc(-c2noc(-c3ccncc3)n2)cc1OCC	none
O=[N+]([O-])c1ccc(/C=N/NC2=NS(=O)(=O)c3ccccc32)cc1	none
CCN1CCN(C2=C(NS(=O)(=O)c3ccccc3)C(=O)c3ccccc3C2=O)CC1	none
O=C(Nc1nccs1)c1ccc(-c2ccccc2[N+](=O)[O-])o1	AHR act 67.6
CC(CN1CCCCC1)OC(=O)c1ccco1 (centres undefined)	none
COC(=O)N1CCCCC1c1cc(C(=O)Nc2ccccc2Cl)no1 (centres undefined)	none (no result: AI-2 QS modul, AHR act)
C[C@H](CO)N1C[C@H](C)[C@@H](CN(C)S(C)(=O)=O)OCc2cn(nn2)CCCC1=O	none (no result: HTR2A ag, AI-2 QS modul, Tb MetRS inh, AHR act, MsrA act)
N#CC12C(=O)NC(=O)C1(C#N)C21CCCC1 (centres undefined)	none (no result: AI-2 QS modul, AHR act)
CCc1nc2c(OCc3cccc(Cl)c3)cccn2c1N(C)C(=O)c1ccncc1	none (no result: AI-2 QS modul, AHR act)
O=C(Nc1cccc(C(=O)NC2CCCC2)c1)c1ccccc1	none
CSc1nn(CCC#N)c(=O)[nH]c1=O	none (no result: HTR2A ag, AI-2 QS modul, Tb MetRS inh, AHR act, MsrA act)
COc1ccc(-c2cc(-c3ccccc3)nc(NN)n2)cc1OC	AHR act 65.4
O=C(O)c1ccc(NCc2ccc3c(c2)OCO3)cc1	AI-2 QS modul -92

From PubChem
